Sampled rows, rich in hits. Any-hit rate of the full collection: about 6.4%.
EBV gp42 block: Epstein-Barr virus gp42 inhibitors, primary screen, biochemical, uHTS, fluorescence polarization; AID 1085, 2008; Fluorescence polarization binding assay, mP read-out; inhibition, % (tested at 21.74 µM); actives 0.42% (n = 220,000); Glycoprotein 42 (Epstein-Barr virus (strain AG876)), Q1HVG2; in the data active = inhibition above about 50%
Target sequence (Q1HVG2 whole entry, looked up): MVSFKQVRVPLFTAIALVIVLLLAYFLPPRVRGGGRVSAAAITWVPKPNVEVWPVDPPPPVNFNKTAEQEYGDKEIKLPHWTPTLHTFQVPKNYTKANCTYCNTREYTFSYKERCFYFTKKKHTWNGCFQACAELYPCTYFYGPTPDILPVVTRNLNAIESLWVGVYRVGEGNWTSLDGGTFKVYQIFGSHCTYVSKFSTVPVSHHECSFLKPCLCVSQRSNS
Tb MetRS inh: T. brucei MetRS inhibitors, primary screen, biochemical, luminescence; actives 0.4% (n = 360,000); inhibition, % at 11.9 µM; methionyl-tRNA synthetase (Trypanosoma brucei brucei); purified T. brucei MetRS, ATP depletion, Kinase-Glo luminescence;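 active = inhibition above a per-plate cutoff of the control wells' mean inhibition plus 3 SD, cut at about 5.5% in these data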;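 note: 0% = DMSO wells median and 100% = median of wells with control inhibitor compound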
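Material: parasite MetRS enzyme / Replication: singlicate, one well per compound / Signal: luminescence of leftover ATP / Schedule: 2 h aminoacylation at 25 °C after 15 min preincubation / Medium: HEPES-MgCl2-KCl buffer plus DTT, spermine, BSA, pyrophosphatase / Doses: 11.9 µM single point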
MPTP block: mitochondrial permeability transition pore inhibitors, primary screen, biochemical, isolated mouse mitochondria, absorbance. actives 1.4% (n = 360,000). AID 602449, 2012. inhibition, % at 10 µM. Ca2+ swelling absorbance, 30 min;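 active = inhibition of 50% or more, scaled per plate between neutral and stimulator controls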;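 note: 0% = DMSO wells given calcium and 100% = 1 mM EGTA wells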
CHOP inhibitor: inhibitors of CHOP promoter induction, primary screen, cell-based, unfolded protein response, luciferase reporter | CHO-K1 CHOP-promoter luciferase, tunicamycin-induced, 15-18 h | inhibition, % at 10 µM | actives 3.8% (n = 220,000) | AID 2732, 2010;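 active = compounds that reduced the stress-induced luciferase reporter signal by more than about 70% of percent inhibition, limit read from the data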;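 note: 0% = tunicamycin plus vehicle and 100% = wells without tunicamycin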
GRIN3A LBD mod: binders of NR3A ligand-binding domain, primary screen, biophysical, differential scanning fluorimetry, uHTS | actives 2.5% (n = 340,000) | AID 1259313, 2017 | Glutamate receptor ionotropic, NMDA 3A (GRIN3A) ligand-binding domain | NR3A LBD differential scanning fluorimetry, Tm shift; 0% = protein alone, 100% = glycine-bound protein | Tm shift relative to glycine control, % at 25 µM;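 active = melting temperature shift of at least 10% of the positive control shift, at one fixed dose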
WT yeast gro inh: growth inhibition of WT strain, primary screen, mitochondrial fusion inhibitor project, WT and mutant strains, chemical genetic | actives 2.1% (n = 190,000) | inhibition, % at 10 µM | mitochondrial fusion phenotypic screen; in the data active = inhibition above about 58%; tested in S. cerevisiae
* marks the source's active call; other numbers are inactive results; nt = no result given.

SMILES	EBV gp42 block	Tb MetRS inh	MPTP block	CHOP inhibitor	GRIN3A LBD mod	WT yeast gro inh
CCOC(=O)c1c(NC(=O)C(C)NCc2ccco2)sc2c1CCC(C)C2 (configuration not stated)	-6.4	-0.3	0.9	72.7*	4.8	15.5
O=C(NCCSc1ccccc1)c1ccc(Br)cc1	4.6	-0.1	2.0	-11.4	0.2	15.3
COC(OC)c1ccnc(-c2ccc(OC(=O)c3cccs3)cc2)n1	58.9*	-0.4	-0.3	8.2	0.2	-16.0
Cn1cc(C(=O)N/N=C/c2ccc([N+](=O)[O-])cc2)c2ccccc21	-21.1	-0.2	4.0	67.8	28.2*	nt
COC(=O)c1ccc(C2c3c(n[nH]c3C)C(=O)N2c2ccc(C)cc2)cc1 (configuration not stated)	3.2	0.3	-0.5	12.1	34.8*	-2.2
CCOC(=O)c1ccc(NC(=O)Cn2nnc(-c3ccccc3C)n2)cc1	-6.2	-0.3	33.9	54.0	13.1*	-3.5
C=CCN1C(=O)C2(NNc3ccccc3O2)c2ccccc21 (configuration not stated)	18.1	-1.3	2.3	-20.6	2.4	13.4
CCc1nnc(SCC(=O)NC2CCCC2)nc1CC	-11.5	-1.5	-0.1	74.4*	-1.7	9.1
COc1ccc(-c2cc(C(F)(F)F)n3nc(C(=O)Nc4cc(C)on4)cc3n2)cc1OC	-13.9	-0.2	1.3	34.3	1.3	8.5
CC(C)c1c(C(=O)N/N=C/c2ccc(C(F)(F)F)cc2)nnn1-c1nonc1N	nt	-0.8	0.7	nt	27.6*	nt
CC(=O)Nc1ccc(NC(=O)c2cc(-c3cc(C)cc(C)c3O)n[nH]2)cc1	nt	2.2	1.1	nt	35.4*	nt
O=C(CN1C(=O)NC2(CCc3ccccc32)C1=O)NCc1cccc(C(F)(F)F)c1 (configuration not stated)	nt	-0.1	0.2	nt	11.2*	nt
CCOc1ccc2ccccc2c1C(=O)N[C@@H]1C(=O)N2[C@@H]1SC(C)(C)[C@@H]2C(=O)O	-9.4	-0.3	2.9	8.5	1.6	1.6
Cc1ccc(C(=O)Nc2ccc(S(=O)(=O)N3CCOCC3)cc2)cc1	-6.2	-1.3	-1.2	4.5	7.5	1.7
COCOCCn1cc(CN2CCS(=O)(=O)N(Cc3ccc(-c4cccc(CO)c4)cc3)C(C)C2=O)nn1 (configuration not stated)	nt	-0.5	3.0	nt	nt	nt
COC(=O)c1ccc(-c2sc3nc(N4CCOCC4)c4c(c3c2N)CCCC4)o1	-1.3	nt	nt	-6.0	1.8	62.1*
O=C(NCc1ccccn1)C(=O)Nc1nc(-c2ccccc2)cs1	-11.5	-1.0	0.1	0.6	-0.2	nt
COc1cc(NS(=O)(=O)c2ccc(Nc3nc(-c4ccccc4)cs3)cc2)nc(OC)n1	10.5	2.6	-1.5	90.2*	26.7*	-52.6
C#CCOCCOCCOCCNc1nc(N2CCN(C(=O)CCCCCCCCCCNC(=O)[C@H](CCCCN)n3cc(CCO)nn3)CC2)nc(N2CCN(C(=O)CCCCCCCCCCNC(=O)[C@H](CCCCN)n3cc(CCO)nn3)CC2)n1	nt	-0.2	-7.8	nt	0.5	nt
O=C(Cc1ccccn1)c1ccc(Cl)cc1	nt	0.0	-2.0	nt	1.0	nt
CCOC(=O)C1CCN(c2c(NCc3ccc(C(=O)NCCOC)cc3)c(=O)c2=O)CC1	-13.4	-0.4	-3.2	-25.8	0.5	-7.6
CC(N=c1ccccn1C(=O)Nc1ccc(Cl)cc1)c1ccco1 (configuration not stated)	-17.2	nt	nt	69.6	23.9*	4.0
CSc1ccc(/C=C/C(=O)Nc2ccccc2)cc1	-12.9	-1.5	1.9	84.4*	20.6*	19.3
O=C1CC(c2ccc(Cl)cc2)c2c(O)cc(O)cc2O1 (configuration not stated)	nt	0.3	0.2	nt	-6.1	nt
COc1ccc2c(-c3ccccc3)cc(SCC(=O)NC(N)=O)nc2c1	-3.9	-0.4	1.0	77.5*	1.5	1.4
SMILES	EBV gp42 block	Tb MetRS inh	MPTP block	CHOP inhibitor	GRIN3A LBD mod	WT yeast gro inh
CC(C)OC(=O)CSc1nnc(-c2ccc(Cl)cc2Cl)n1N	-20.8	-0.5	2.8	32.4	0.1	-20.6
CC(=O)Nc1ccc(S(=O)(=O)N2CCN(c3cc(C)ccc3C)CC2)cc1	12.6	-0.3	0.9	75.1*	-6.8	45.0
CC1(C(=O)Nc2cnc3ccccc3c2)CCN1C(=O)CC(c1ccccc1)c1ccccc1 (configuration not stated)	nt	-0.4	1.8	nt	nt	nt
O=C(OCC1OC2OC3(CCCCC3)OC2C2OC3(CCCCC3)OC12)c1ccccc1 (configuration not stated)	-1.8	0.8	0.3	21.2	-0.4	73.7*
O=C(CSc1nnc(C2CC2)n1Cc1ccco1)NCC(F)(F)F	-8.3	-1.1	-2.1	21.2	0.3	-14.8
COc1ccccc1C1(CCNC(C)c2cccs2)CCOC(C(C)C)C1 (configuration not stated)	-0.2	0.2	2.2	3.1	1.9	nt
O=C(NC(=S)Nc1ccc(Br)cn1)c1cncc(Br)c1	1.0	-0.6	1.7	80.6*	2.1	7.3
CC(C)CC(C)NNC(=O)c1cc2ccccc2[nH]1 (configuration not stated)	-8.3	-0.3	-0.5	24.7	-1.1	-9.4
Cc1ccc(NC(=O)c2cc(-c3ccc(C)c(C)c3O)n[nH]2)cc1C	nt	-1.4	7.5	nt	34.9*	nt
CCc1nc(Nc2cccc(F)c2)c2oc3ccccc3c2n1	nt	-1.3	0.0	nt	11.8*	nt
Cc1cc(C(=O)N/N=C/c2cc([N+](=O)[O-])ccc2O)c2ccccc2n1	2.6	-0.4	5.0	71.4*	-20.5	-2.2
COc1ccc2cc(C(N)=O)c(=Nc3ccc(C)cc3)oc2c1	6.5	-0.6	0.5	31.5	-0.3	-6.5
N#CC1(NC(=O)COC(=O)c2ccccc2SCC(=O)N2CCCC2)CCCCC1	nt	0.0	0.5	nt	12.6*	nt
COc1ccc2oc(=Nc3ccccc3)c(-c3nc4ccccc4[nH]3)cc2c1	0.7	-1.2	-0.6	85.6*	2.1	10.3
CCc1nc(Nc2ccccc2)c2oc3ccccc3c2n1	-0.7	0.2	3.2	72.1*	-11.0	49.0
CCS(=O)(=O)N1CCC(N2CCC(C)CC2)CC1	-2.1	-0.7	1.1	3.0	-0.1	nt
CC12CC3(C)CC(C)(C1)CC(C(=O)Nc1nn[nH]n1)(C2)C3	-19.5	-0.1	0.7	-38.3	3.8	-26.9
O=C(O)c1cccc(Nc2nc3ccccc3nc2NS(=O)(=O)c2ccc(F)cc2)c1	nt	-0.4	0.7	nt	0.5	nt
Nc1ccc2nc(CN3CCOCC3)[nH]c2c1	-16.1	-0.3	-6.3	-16.5	-1.0	65.7*
O=C(CCC(=O)N1CCSc2ccccc21)NCCc1ccccc1	nt	-0.7	0.0	nt	0.2	nt

Screens: PubChem, several laboratories
